# Source: PubChem BioAssay (several laboratories)
# The full list was thinned out, with hits kept by preference.
# DTT redox prof: compounds producing H2O2 with reducing agent – biochemical, NIH compound library profiling, artefact control for MLSCN library redox annotation, primary screen | DTT-dependent redox cycling H2O2, phenol red/HRP absorbance; 100% = 100 µM peroxide control, 0% = buffer | activation, % at 10 µM | hit rate 0.03% among 200,000 | AID 878, 2007;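 active means activation of at least 50% relative to the plate's high and low controls in the primary single-dose screen; inactive means activation below 50%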;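 further: compound incubated with DTT at 0.8 mM final as the reducing agent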
# Diaphorase act: compounds boosting diaphorase resazurin reduction – biochemical, uHTS, resorufin fluorescence, counter-screen for diaphorase-coupled primary assays, primary screen; Diaphorase/resazurin coupled assay, 16 min; hits give high values; 1 = vehicle wells, 0 = NADH-free wells; activation factor at 20 µM; hit rate 0.005% among 190,000; AID 1229, 2008;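 active means diaphorase activity raised at least twofold by the compound at 20 µM; inactive means activation factor below 2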
#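 test system = bacterial diaphorase enzyme (C. kluyveri) | quantity = enzyme 0.07 U/mL final | reagent = NADH substrate 0.114 mM plus resazurin dye 0.1 mM, final | incubation = 16 min enzyme reaction, ambient temperature | buffer or medium = HEPES pH 7.4 buffer with MgCl2 and Tween 20 | signal = fluorescence of resorufin, 544 nm excitation, 590 nm emission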
# Diaphorase inh: diaphorase inhibitors and chemical oxidizers, primary screen, counter-screen for diaphorase-coupled primary assays, biochemical, uHTS, resorufin fluorescence; diaphorase resazurin-to-resorufin fluorescence, NADH, 16 min; bacterial (C. kluyveri) enzyme, not human; inhibition, % at 20 µM; hit rate 0.69% among 190,000; AID 1217, 2008;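 active means primary screen inhibition at 20 µM above a set limit, cut at about 50% in these data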;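 further: plate controls were DMSO with full reaction for no effect and wells lacking NADH for full effect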
#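 Assay system – diaphorase enzyme from Clostridium kluyveri · Amount – diaphorase 0.14 U/mL (working solution) · Times – reaction incubation of 16 min at room temperature · Controls – No-NADH positive control and DMSO neutral control · Signal – resorufin fluorescence 544/590 nm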
# G6PDH counter: L. mesenteroides G6PDH inhibitors, counter-screen for G6PDH-coupled screening assays, biochemical, Leuconostoc mesenteroides enzyme; hit rate 0.12% among 200,000; glucose-6-phosphate dehydrogenase [Leuconostoc mesenteroides]; inhibition, % at 5 µM; Purified L. mesenteroides G6PDH, diaphorase/resazurin coupled fluorescence, 45 min
# Lmaj promast: Leishmania major promastigote growth inhibition, primary screen; hit rate 9% among 200,000; inhibition, % at 10 µM; Leishmania major promastigotes, resazurin fluorescence viability; AID 1063, 2008;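 further: promastigotes grown with compound for 44 hours at 28 °C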
# PfGluPho inh: PfG6PD enzyme inhibitors, primary screen, biochemical, fluorescence intensity, uHTS; glucose-6-phosphate dehydrogenase-6-phosphogluconolactonase (Plasmodium falciparum 3D7); inhibition, % at 20 µM; hit rate 0.78% among 350,000; PfGluPho enzyme, NADPH resazurin-diaphorase fluorescence;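 active means inhibition reaching at least a set limit at 20 µM in the primary screen, cut at about 59% in these data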;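 further: 0% = DMSO wells with substrate and 100% = DMSO wells lacking glucose-6-phosphate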
# The depositor's hits bear a star; nt = not tested or not shown. Unless noted, no stated cut-off is given here; in the data, active means inhibition above about 50%; inactive means the rest.
SMILES,DTT redox prof,Diaphorase act,Diaphorase inh,G6PDH counter,Lmaj promast,PfGluPho inh
O=C(CNC(=O)c1ccc(Cl)cc1)c1ccc(Br)cc1,nt,nt,nt,nt,nt,9
O=C(Nc1nc(-c2ccc(S(=O)(=O)N3CCOCC3)cc2)cs1)c1ccccc1,-1,0.7,26,2,73*,20
COCCn1c(-c2cccc([N+](=O)[O-])c2)nc2c1c(=O)[nH]c(=O)n2Cc1ccccc1,0,0.9,7,10,84*,8
C=C(C)CNC(=S)N1CCNC(=O)C1CC(=O)OC (stereo not drawn),0,0.9,8,5,78*,2
CCCCN1C(=O)C(CC(=O)NCCN2CCOCC2)CC(C(=O)N(CC)CC)=C1C (stereo not drawn),nt,nt,nt,nt,nt,2
O=C1NC(Cc2ccccc2)C(=O)N1Cc1ccccc1 (stereo not drawn),nt,nt,nt,nt,nt,0
COc1cc(C(=O)CCN2CCC(c3ccccc3)C2)cc(OC)c1OC (stereo not drawn),0,0.9,7,4,81*,-1
CCC(=O)NC(=S)NNC(=O)c1ccc(NC(=O)c2ccccc2)cc1,0,0.9,8,0,99*,0
O=C(COc1ccc([N+](=O)[O-])cc1)Nc1ccc(CN2CCOCC2)cc1,-1,1,-1,1,63*,-1
COc1cccc(/C=N/Nc2nc(Nc3ccc([N+](=O)[O-])cc3)nc(N3CCCC3)n2)c1O,-1,0.9,12,5,100*,-24
CC1(C)SC(=S)N(Cc2ccc3c(c2)OCO3)C1N(O)C(=O)NC1CCCCC1 (stereo not drawn),2,0.9,13,4,82*,14
C=C(C)CSc1nnc([C@@H]2CCCN2C(=O)OC(C)(C)C)o1,1,0.9,6,-1,-3,2
CC(CN1CCCCC1)OC(=O)/C=C/c1ccccc1 (stereo not drawn),nt,nt,nt,nt,nt,14
CCN(CC)S(=O)(=O)c1cccc(-c2n[nH]c(=S)n2CC(C)C)c1,1,0.9,8,3,0,41
N#C/C(=C\c1ccc(OC(=O)c2cccs2)cc1)c1nc2ccccc2[nH]1,-1,0.8,19,4,32,-1
Cc1onc(-c2c(Cl)cccc2Cl)c1C(=O)N/N=C(\N)COc1ccc(Cl)cc1,1,0.8,23,31,97*,-30
Cc1ccc(S(=O)(=O)N2CCN(c3ncnc4sccc34)CC2)cc1C,nt,nt,nt,nt,nt,29
CSc1nc(NCc2ccco2)c2sc3nc(C(C)C)c4c(c3c2n1)CC(C)(C)OC4,0,0.1,86*,5,17,0
Cc1ccc(-c2nnc(Nc3ccc4c(c3)OCO4)c3ccccc23)cc1S(=O)(=O)NC(C)C,0,0.8,18,-20,91*,18
COc1ccc(Cc2noc(CN(C)CCN3CCc4ccccc4C3)n2)cc1OC,-1,1.1,-8,20,1,-13
c1ccc2c(c1)ncn2CCCCOc1ccc2c(c1)CCC2,0,1,0,2,56*,14
COc1cc(CNC2CCCCCCC2)ccc1OCC(N)=O,nt,nt,nt,nt,nt,4
COc1cc(Nc2nc(SCC#N)nc3ccccc23)cc(OC)c1OC,0,0.9,14,-4,53*,-8
CN(C)S(=O)(=O)c1cccc(COC(=O)CCNC(=O)c2ccc([N+](=O)[O-])cc2)c1,nt,nt,nt,nt,nt,-6
O=C(CCl)NN1C(=O)NC(c2ccccc2)(c2ccccc2)C1=O,nt,nt,nt,nt,nt,-13
CNC[C@H]1Oc2ccc(NC(=O)Cc3cn(C)c4ccccc34)cc2CC(=O)N([C@@H](C)CO)C[C@H]1C,nt,nt,nt,nt,nt,4
